# Ecoli rRNA inh: inhibitors of bacterial rRNA selective over humanized ribosomes; E. coli WT GFP vs humanized-ribosome RFP mutants, fluorescence, 24 h; hits give low values; DMSO median 0, no signal -100; 350,000 tested, 1.6% active; GFP signal change (wild-type ribosome), % (concentration not given with the values);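 active = significant combined selectivity score with lowered wild-type GFP, culture density cut under 30%, mutant RFP and density less affected; inactive = any of these conditions unmet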
# LGR2 antag: inhibitors of bursicon-induced Drosophila LGR2 receptor cAMP signaling | HEK293 LGR2, CRE-luciferase, bursicon-stimulated, 4 h | inhibition, % at 9.99 µM | 380,000 tested, 0.35% active | AID 720647;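 active = drop in luminescence signal, shown as inhibition above about 50% in the replicate tests, limit read from the data, passing the limit was not always enough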;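 note: agonist challenge used bursicon conditioned medium at about half maximal strength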
# E-sel inducer: induces E-selectin expression in human endothelial cells. P16581. HUVEC E-selectin immunofluorescence imaging; normalized: neutral wells 0, TNF-alpha wells 100. activation, % at 7.58 µM. 260,000 tested, 0.37% active. AID 686992;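 active = mean E-selectin-positive cell signal at least 10% of the positive control, reached in at least 60% of replicates, without over 20% cell loss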
# Target sequence (P16581 whole entry, looked up): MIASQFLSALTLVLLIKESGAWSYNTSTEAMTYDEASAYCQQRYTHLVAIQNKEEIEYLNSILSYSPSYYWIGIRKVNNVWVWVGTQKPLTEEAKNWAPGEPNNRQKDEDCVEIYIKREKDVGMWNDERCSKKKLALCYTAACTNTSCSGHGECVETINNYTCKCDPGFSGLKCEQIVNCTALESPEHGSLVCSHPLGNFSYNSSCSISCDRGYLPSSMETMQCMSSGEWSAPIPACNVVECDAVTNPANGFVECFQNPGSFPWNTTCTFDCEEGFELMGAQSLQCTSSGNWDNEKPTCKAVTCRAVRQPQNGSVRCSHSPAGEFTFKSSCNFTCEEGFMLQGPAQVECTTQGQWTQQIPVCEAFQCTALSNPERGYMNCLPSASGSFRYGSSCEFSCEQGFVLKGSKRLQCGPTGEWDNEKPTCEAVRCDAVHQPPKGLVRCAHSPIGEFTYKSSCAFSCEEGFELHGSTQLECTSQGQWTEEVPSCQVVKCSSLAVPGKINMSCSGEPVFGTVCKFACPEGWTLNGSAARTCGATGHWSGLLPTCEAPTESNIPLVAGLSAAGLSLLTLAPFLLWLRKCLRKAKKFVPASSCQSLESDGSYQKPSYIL
#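 Assay system: HUVEC primary endothelial cells. Input: 3,000 HUVEC seeded per well. Doses: one compound dose added by pin transfer. Read-out basis: % PE-positive cells. Benchmarks: TNF-alpha high, DMSO low. Detection: immunofluorescence imaging. Buffer or medium: EGM-2, gelatin.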
# EWS-Fli inh: EWS/Fli transcriptional activity inhibition; inhibition, % at 12.6 µM; A673 NR0B1-luciferase reporter, viability-normalised; 350,000 tested, 0.67% active;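 active = mean inhibition of at least 50% after viability correction, with every replicate also passing that limit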;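 note: firefly luciferase signal divided by Alamar Blue viability fluorescence both relative to DMSO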
# Hits are given with their value; n = inactive; x = no result shown; ! = a repeat was not active. Shown are actives, neighbours in structure and some others; about 2.4% of the full set was active somewhere.
SMILES,Ecoli rRNA inh,LGR2 antag,E-sel inducer,EWS-Fli inh
Clc1ccccc1N=C1NN=C(c2cccs2)CS1,-32,n,n,n
C(=N\Nc1nc2ccccc2[nH]1)/c1cccc2cccnc12,-53.3,n,x,n
CC(C)CC#Cc1cnc2c(c1)C(=O)N([C@H](C)CO)C[C@@H](C)[C@@H](CN(C)C(=O)c1ccc(F)cc1)O2,n,n,n,n
C[C@H](CO)N1C[C@H](C)[C@H](CN(C)C(=O)Nc2ccc(C(F)(F)F)cc2)OCc2cnnn2CCCC1=O,-11!,n,n,n
C[C@H](CO)N1C[C@H](C)[C@@H](CN(C)C(=O)Nc2ccc(C(F)(F)F)cc2)Oc2ccc(NC(=O)Cn3cnnn3)cc2CC1=O,n,n,n,n
Cc1nc2ccccc2c2c1CC(C(C)(Cl)Br)O2 (stereo unspecified),-29.9,n,x,n
O=C(/C=C/c1cccc([N+](=O)[O-])c1)c1ccco1,n,n,x,57.5
CC(=O)N(C)C[C@H]1Oc2cc(-c3cncnc3)ccc2S(=O)(=O)N([C@@H](C)CO)C[C@@H]1C,n,n,n,n
O=C(NCc1ccco1)C1CCN(C(=O)c2cc3sccc3n2Cc2ccc(F)cc2)CC1,-28.6,n,x,n
CCCCC1C(=O)N(c2ccccc2)N(c2ccccc2)C1=O,n,n,n,n
Cc1nc(C)c(C(=O)Nc2ncc([N+](=O)[O-])s2)o1,n,n,n,57.5
CCC(=O)N1[C@@H](CO)[C@@H](c2ccc(-c3ccccc3)cc2)[C@@H]1CNC(=O)COC,n,n,n,n
Cc1noc(C)c1NC(=O)N(C)C[C@@H]1Oc2ccc(NS(C)(=O)=O)cc2CC(=O)N([C@@H](C)CO)C[C@H]1C,n,n,n,n
Cc1noc(C)c1NC(=O)N[C@H]1CC[C@H](CCNC(=O)C2CCC2)O[C@@H]1CO,n,n,n,n
C[C@@H]1CN([C@@H](C)CO)C(=O)Cc2cc(NC(=O)Cn3cnnn3)ccc2O[C@@H]1CN(C)C(=O)Nc1ccc(F)cc1,n,n,n,n
CO[C@H]1CN(C)C(=O)c2cc(NS(=O)(=O)c3cn(C)cn3)ccc2OC[C@H](C)N(Cc2cccc(F)c2)C[C@H]1C,n,n,n,n
COc1ccc(S(=O)(=O)Nc2ccc3c(c2)CC(=O)N([C@@H](C)CO)C[C@@H](C)[C@H](CN(C)C(=O)NC(C)C)O3)cc1,n,n,n,n
COc1cccc(OCCNC(=O)c2ccccc2Sc2ccccc2C#N)c1,n,n,x,n
O=C1/C(=C/c2cccnc2)CCC/C1=C\c1cccnc1,n,90,x,54
O=C(Nc1cccc(S(=O)(=O)Nc2ccc(Cl)cc2)c1)c1ccc(Cl)nc1,n,n,x,n
O=C(NCC[C@@H]1CC[C@@H](NS(=O)(=O)c2ccccc2)[C@@H](CO)O1)c1cc(Cl)cc(Cl)c1,-16.4!,n,n,n
C[C@H]1CN([C@@H](C)CO)C(=O)c2cc(Br)cnc2O[C@@H]1CN(C)C(=O)Nc1ccc(C(F)(F)F)cc1,-12!,n,n,n
C[C@@H]1CN([C@@H](C)CO)C(=O)c2cccc(NS(=O)(=O)c3ccc(F)cc3)c2O[C@H]1CN(C)Cc1ccc(C(=O)Nc2ccccc2N)cc1,n,n,n,n
C[C@H](CO)N1C[C@H](C)[C@@H](CN(C)S(=O)(=O)c2ccccc2)Oc2ccc(NC(=O)Nc3ccc(C(F)(F)F)cc3)cc2C1=O,n,n,431!,n
COc1ccc(O)c(/C=N/NC(=S)Nc2cccc(S(=O)(=O)N(C)C)c2)c1,x,n,x,x
SMILES,Ecoli rRNA inh,LGR2 antag,E-sel inducer,EWS-Fli inh
OCC1(Cc2ccc(Cl)cc2)CCN(Cc2ccc3nsnc3c2)CC1,-23,n,n,n
COc1ccccc1N1CCN(C2CCN(C(=O)c3ccc(F)cc3)CC2)CC1,n,n,x,n
CN1C/C(=C/c2ccncc2)C(=O)/C(=C/c2ccncc2)C1,n,n,x,56.2
Cc1ccccc1S(=O)(=O)N1[C@H](C#N)[C@H](c2ccc(C#CC3CCCCC3)cc2)[C@H]1CO,n,76,n,n
Cc1ccc(C)c(OCCC(=O)Nc2cccc(S(=O)(=O)NC3=NCCCCC3)c2)c1,-22,n,x,n
CC(=Cc1ccccc1)C=C1SC(=S)N(CCCC(=O)Nc2ccc(C(=O)O)cc2)C1=O,-23,n,n,n
COc1ccc(-c2cc(=Nc3ccc(C(=O)O)cc3)c3cc(C)ccc3o2)cc1,n,52.6,n,n
COc1ccc(-c2cc3cc(OC)c(OC)cc3cn2)cc1,n,n,n,n
CN1CCC(NCCC(c2ccc(F)cc2)c2ccc(Cl)cc2)CC1 (stereo unspecified),n,n,x,55
COc1cc(C(=O)Nc2nc(-c3ccc(C)cc3)cs2)ccc1OCC(=O)N1CCOCC1,x,n,x,x
COc1ccccc1C/C(N)=N/OC(=O)c1cccs1,-25,n,n,n
Oc1cccc(C=NN=C2c3ccccc3-c3ccccc32)c1,-34,n,n,n

# From PubChem BioAssay
